# KCNQ1 act = potentiators or activators of human KCNQ1 potassium channel; 310,000 tested, 0.35% active; CHO-K1 KCNQ1, thallium flux FluxOR fluorescence; stronger effect = higher value; P51787; B-score at 10 µM; AID 2648;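 active = fluorescence ratio B-score, a plate-corrected score, at least three library SD, with initial intensity B-score within 5 SD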
#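 System: Stable KCNQ1 CHO-K1 line | Incubation: 90 min dye loading and 20 min compound exposure, both at room temperature | Measure: Ratio B score | Medium: Assay buffer for compound exposure, DMSO matched across wells | Compound dosing: Single-concentration screen | Probe or stimulus: K+/Tl+ depolarizing stimulus | Measured by: Kinetic FluxOR fluorescence, 10 s baseline plus 110 s post-stimulus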
# Kir21 inh = blocks the mouse Kir2.1 inward-rectifier potassium channel; AID 1672; B-score at 10 µM; HEK293-Kir2.1, FluxOR thallium flux fluorescence; stronger effect = lower value; 310,000 tested, 0.85% active; P35561;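 active = fluorescence ratio B-score at or below minus 3 SD of library scores, with starting-brightness B-score within 2 SD, cut at about -4.2 in these data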;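 note: channel flux triggered by added potassium and thallium sulfate stimulus; B-score of peak minus minimum fluorescence over baseline after thallium stimulus; more negative B-score means stronger Kir2.1 block with less thallium influx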
# KCNK9 inh-1 = blocks the human KCNK9 two-pore domain potassium channel; HEK293 KCNK9, FluxOR thallium flux fluorescence; stronger effect = lower value; B-score at 10 µM; 310,000 tested, 1.2% active; AID 488922;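 active = ratio B-score over 3 SD below the library mean, with starting fluorescence within 5 SD of its mean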;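 note: negative B-score means less thallium flux so channel inhibition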
# KCNK3 inh = human KCNK3 channel inhibition, primary screen | B-score at 10 µM | AID 602410 | CHO-KCNK3 thallium flux, FluxOR fluorescence; stronger effect = lower value | 340,000 tested, 0.84% active | O14649;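 active = B-score under library mean minus 4 SD, starting fluorescence ratio at most library mean plus 5 SD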;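 note: more negative B-score means stronger inhibition of thallium flux through KCNK3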
# KCNQ1 inh = inhibitors of human KCNQ1 potassium channel; CHO-K1 KCNQ1, FluxOR thallium flux fluorescence; stronger effect = higher value; AID 2642; 310,000 tested, 1.3% active; B-score at 10 µM;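 active = compounds whose thallium flux B-score, printed positive for inhibition, exceeds three library SD while starting fluorescence stays within three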;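 note: channel opened by potassium depolarization with thallium stimulus after 20 min compound exposure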
# hERG rescue = compounds protecting human hERG from proarrhythmic drug block; CHO-hERG, FluxOR thallium flux, dofetilide IC70 present; 310,000 tested, 0.51% active; activation (rescue from dofetilide block), less the hit threshold, % at 10 µM; Q12809;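 active = activation above the mean of controls blocked by dofetilide plus 5 SD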;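 note: thallium influx through hERG after potassium depolarization seen as dye fluorescence rise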
# Target sequence (Q12809 whole entry, looked up): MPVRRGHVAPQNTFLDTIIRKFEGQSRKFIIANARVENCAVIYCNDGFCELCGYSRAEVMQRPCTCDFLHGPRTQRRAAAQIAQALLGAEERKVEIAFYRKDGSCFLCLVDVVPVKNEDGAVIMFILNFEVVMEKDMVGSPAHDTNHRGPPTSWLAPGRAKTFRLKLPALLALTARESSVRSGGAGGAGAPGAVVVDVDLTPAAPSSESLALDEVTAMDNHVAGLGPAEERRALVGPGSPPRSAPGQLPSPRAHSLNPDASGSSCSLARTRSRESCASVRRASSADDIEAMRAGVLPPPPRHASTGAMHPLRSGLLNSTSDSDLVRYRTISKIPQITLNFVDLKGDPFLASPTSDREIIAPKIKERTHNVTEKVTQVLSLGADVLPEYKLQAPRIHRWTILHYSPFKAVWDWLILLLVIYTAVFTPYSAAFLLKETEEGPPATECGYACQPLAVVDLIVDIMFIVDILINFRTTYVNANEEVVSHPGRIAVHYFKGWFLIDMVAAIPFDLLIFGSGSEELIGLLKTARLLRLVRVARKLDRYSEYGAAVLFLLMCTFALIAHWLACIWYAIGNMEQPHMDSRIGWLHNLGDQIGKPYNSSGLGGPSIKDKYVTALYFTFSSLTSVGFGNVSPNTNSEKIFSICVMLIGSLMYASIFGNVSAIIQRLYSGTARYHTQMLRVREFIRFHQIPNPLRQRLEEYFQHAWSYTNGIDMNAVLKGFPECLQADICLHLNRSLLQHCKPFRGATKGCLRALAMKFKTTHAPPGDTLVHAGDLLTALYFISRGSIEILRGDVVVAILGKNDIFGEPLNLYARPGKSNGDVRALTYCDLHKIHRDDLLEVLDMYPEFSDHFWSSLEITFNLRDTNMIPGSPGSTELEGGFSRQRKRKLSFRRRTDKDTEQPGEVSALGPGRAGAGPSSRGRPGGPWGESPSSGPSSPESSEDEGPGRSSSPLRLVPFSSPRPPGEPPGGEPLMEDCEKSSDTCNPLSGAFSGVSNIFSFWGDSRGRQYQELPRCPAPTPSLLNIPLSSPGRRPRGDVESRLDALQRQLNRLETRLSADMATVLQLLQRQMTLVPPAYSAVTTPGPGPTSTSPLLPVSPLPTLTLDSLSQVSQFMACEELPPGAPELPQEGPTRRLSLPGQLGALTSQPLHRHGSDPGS
# hERG inh = counter-screen for Kir2.1 inhibitors: effect on human hERG | shares compounds with Kir21 inh | hERG-expressing cells, thallium flux | inhibition, % at 10 µM | 320 tested, 20% active;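 note: host cells are CHO cells stably expressing hERG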
# KCNK9 inh-2 = human KCNK9 off-target activity of Kir2.1 blockers | KCNK9-expressing cells, ion flux inhibition | shares compounds with Kir21 inh | 320 tested, 5% active | inhibition, % at 10 µM | AID 2329
# Kir2-1 patch inh = blocks mouse Kir2.1 current in automated electrophysiology | shares compounds with Kir21 inh | Kir2.1 cells, automated patch-clamp current inhibition | inhibition, % at 25 µM | 320 tested, 71% active | AID 463252
# Hits are given with their value; . = inactive; / = no result shown. This is a sample that favours compounds with a hit; in the whole collection about 3.8% have one here. Unless noted, the rule behind the calls is not given here.
SMILES,KCNQ1 act,Kir21 inh,KCNK9 inh-1,KCNK3 inh,KCNQ1 inh,hERG rescue,hERG inh,KCNK9 inh-2,Kir2-1 patch inh
O=C(NCCc1ccc(Cl)cc1)C1(c2ccccc2)CC1,.,-9.5,.,.,.,.,.,.,44%
NS(=O)(=O)c1ccc(CCNCc2ccccc2OCc2ccc(Cl)cc2)cc1,.,-8.2,.,.,.,.,65%,.,31%
CSc1nc2nc(C)c(C/C=C/c3ccccc3)c(=O)n2[nH]1,.,.,.,.,.,.,/,/,/
CC(=O)N1CC(C)Sc2ccc(S(=O)(=O)NCc3ccccc3Cl)cc21 (centres undefined),.,-6.1,.,.,.,.,.,.,.
COc1cccc(CNC(=O)CSc2nc3ccc(C)cc3[nH]2)c1,.,.,.,.,.,.,/,/,/
COc1ccc(CCNC2CCc3ccccc3C2)cc1 (centres undefined),.,-8.6,.,.,.,.,.,.,37%
COc1ccccc1-c1nc(SCC(=O)N2CCC(C(N)=O)CC2)n[nH]1,/,/,/,.,/,/,/,/,/
CCOC(=O)c1sc(N/N=C/c2cc(Br)c(O)c(OC)c2)nc1C,.,.,.,.,.,.,/,/,/
CC(NS(=O)(=O)c1ccc(Br)s1)c1ccccc1 (centres undefined),.,-7.42,.,.,.,.,.,.,43.7%
CCCCN1CCc2c1nc1ccc(Br)cc1c2N,.,-11,.,.,.,.,.,.,12%
O=S(=O)(NCc1ccccc1)c1ccc(Br)s1,.,.,.,.,.,.,/,/,/
Brc1ccccc1OCCNCc1ccccc1,.,.,.,.,.,.,/,/,/
COc1ccc(CNCC(O)(c2ccccc2)c2ccccc2)cc1,.,-6.2,.,.,.,.,46%,.,.
CCOc1cc(S(=O)(=O)NCc2ccc3c(c2)OCO3)c(C)cc1C,.,-6.6,.,.,.,.,.,.,10%
Cc1cc(Cl)c2oc(C(=O)N(C)Cc3nccn3C)c(C)c2c1,.,.,.,.,.,.,/,/,/
CCn1c(COc2ccccc2)nnc1SCc1ccc(C#N)cc1,.,-6.5,.,.,.,.,.,.,25%
CC(CCCN(C)C)C(Cc1ccccc1)c1ccccc1 (centres undefined),.,-6.4,.,.,.,.,.,.,4.0%
NS(=O)(=O)c1ccc(CCNCc2cc(Br)ccc2OCc2ccccc2F)cc1,.,-6.3,.,.,.,.,.,46%,12%
COc1ccccc1CNC(=O)c1cccnc1,.,.,.,.,.,.,/,/,/
Cc1cccn2c(=O)c3cc(S(=O)(=O)c4ccc(Br)cc4)c(=N)n(C4CCCC4)c3nc12,.,.,.,.,.,.,.,.,.
CNC(=O)c1sccc1SCc1c(Cl)cccc1Cl,.,-9.4,.,.,.,.,.,.,43%
CC(C)NC(=S)N/N=C1\CCCCc2ccccc21,.,.,.,.,.,.,/,/,/
c1ccc(COc2ccc(OCCCNC3CCCC3)cc2)cc1,.,-8.8,.,.,.,.,47%,.,26%
CCc1ccc(C(C(=O)NC2CCCC2)N(Cc2cccnc2)C(=O)c2csnn2)cc1 (centres undefined),.,.,.,.,.,.,/,/,/
CCOc1cc(C)c(Cl)cc1S(=O)(=O)NCc1ccco1,.,-7.97,.,.,.,.,.,.,31.2%
COc1ccc(CCC(C)NCc2cccc(Br)c2)cc1 (centres undefined),.,-11.3,.,.,.,.,.,.,53.5%
O=S(=O)(c1cccc(Br)c1)N1CCN(c2ncnc3scc(-c4ccccc4)c23)CC1,/,/,/,.,/,/,/,/,/
N#C/C(=C\c1ccncc1)C(=O)Nc1ccc(C(=O)O)cc1,.,.,.,.,.,.,/,/,/

# Compound activity deposited in PubChem BioAssay by Johns Hopkins Ion Channel Center.
